Data published in ChEMBL document CHEMBL1151164, “New prostanoids with cytotoxic activity from Taiwanese octocoral Clavularia viridis” (J Nat Prod, 2004).

Assays:
HT-29 = experiment: Cytotoxicity against human HT-29 cells after 72 hrs by SRB assay; type: functional, cell-based; details: HT-29, 48 h, in the assay text read “48 hrs” for “72 hrs”
How it was run: (§1)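 Cells seeded in RPMI 1640 with 5% FBS at 37 °C, 5% CO2; after 24 h, two plates per line fixed in situ with TCA as time-zero. Drug added, then 48 h further incubation at 37 °C. Fixed with cold TCA, stained with 0.4% w/v SRB in 1% acetic acid, bound dye solubilized in 10 mM trizma base, absorbance 515 nm. IC50 = concentration halving absorbance versus untreated cells.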

PC-3 = experiment: Cytotoxicity against human PC3 cells after 72 hrs by SRB assay; type: functional, cell-based; details: PC-3, 48 h, in the assay text read “48 hrs” for “72 hrs”; how it was run: as §1

Row | SMILES | IC50 (HT-29) | IC50 (PC-3)
1 | CCCCC/C=C\C[C@@]1(O)C=C(I)C(=O)/C1=C/C=C/CCCC(=O)OC [IODOVULONE II] | 6.5 µM | 3.9 µM
2 | CCCCC/C=C\C[C@@]1(O)C=C(Br)C(=O)/C1=C/C=C/CCCC(=O)OC [BROMOVULONE II] | 5.4 µM | 5.6 µM
3 | CCCCC/C=C\C[C@]1(O)C=CC(=O)/C1=C\C=C\CCCC(=O)OC | 7.9 µM | 3.9 µM
4 | CCCCC/C=C\C[C@@]1(O)C=C(Cl)C(=O)/C1=C/C=C/CCCC(=O)OC [CHLOROVULONE III] | 2.7 µM | 1.9 µM
5 | CCCCC/C=C\C[C@@]1(O)C=C(Cl)C(=O)/C1=C\C=C\CCCC(=O)OC [CHLOROVULONE II] | – | 0.8 µM
6 | CCCCC/C=C\C[C@@]1(O)C=C(I)C(=O)/C1=C\C=C\CCCC(=O)OC [IODOVULONE III] | > 10 µM | 6.7 µM
7 | CCCCC/C=C\C[C@]1(O)C=CC(=O)/C1=C/C=C\CCCC(=O)OC | 6 µM | 7.2 µM
8 | CCCCC/C=C\C[C@]1(OC(C)=O)C=CC(=O)/C1=C/C=C/CCCC(=O)OC [CLAVIRIDENONE E] | > 10 µM | 3.5 µM
9 | CCCCC/C=C\C[C@]1(O)C=CC(=O)/C1=C/C=C/CCCC(=O)OC | 4.1 µM | 5.4 µM
10 | CCCCC/C=C\C[C@@]1(O)C=C(Br)C(=O)/C1=C\C=C\CCCC(=O)OC [BROMOCLAVULONE III] | 0.5 µM | 0.5 µM
